The test system of one assay is A549. The assay can be described thus: Cytotoxicity against human A549 cells after 72 hrs by CCK8 assay. The note with it: A549, 72 h. It is filed as functional, cell-based. The method, boiled down:
(§1)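 Cells seeded in 96-well plates and left overnight at 37 °C in humidified 5% CO2. Serial dilutions of the compounds added, then 72 h further incubation. CCK-8 reagent added for the last 4 h and absorbance read at 450 nm.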

A further assay deals with HL-60. The assay can be described thus: Cytotoxicity against human HL60 cells after 72 hrs by CCK8 assay. Format: functional, cell-based. To be noted: HL-60, 72 h. The method, boiled down: as §1
A general note: Tetrazolium dyes change colour on reduction, which living cells bring about.

Molecules are shown by their SMILES. A value given as a limit tells only on which side of the number the result lay.

As a reminder, the IC50 is the point on the concentration scale where inhibition reaches its midpoint. Lower therefore signals higher potency.

Turning to `C=C1C(=O)O[C@H]2[C@H]1[C@H](OC(=O)/C(C)=C\C)C(=O)[C@H](C)CCC[C@](C)(O)[C@@H]2OC(=O)C(C)C`, the half-maximal inhibitory concentration (IC50) in the assay on A549 was 4.7 µM; in the assay on HL-60 it was 3 µM.

With `C=C1C(=O)O[C@@H]2[C@@H]1[C@H](O)[C@@H](OC(=O)C(C)C)[C@@H](C)CCC(=O)[C@](C)(O)[C@H]2OC(=O)C(C)C`, the IC50 was 4 µM with A549 and 5.9 µM in the assay on HL-60.

With `C=C1C(=O)O[C@H]2[C@@H]1[C@@H](OC(=O)CC(C)C)[C@@]1(O)O[C@H](CC[C@H]1C)[C@](C)(O)[C@@H]2OC(=O)C(C)C`, the 50% inhibitory concentration (IC50) is 10.3 µM in the assay on A549 and 6.2 µM in the assay with HL-60.

Regarding `C=C1C(=O)O[C@H]2[C@@H]1[C@H](OC(=O)CC(C)C)C(=O)[C@H](C)C[C@H]1O[C@@H]1[C@](C)(O)[C@@H]2OC(=O)C(C)C`, the IC50 was > 10 µM in the assay on A549 and 2.8 µM with HL-60.

`COc1cccc2c1C(=O)c1c(O)c3c(c(O)c1C2=O)C[C@@](O)(C(=O)CO)C[C@@H]3O[C@H]1C[C@H](N)[C@H](O)[C@H](C)O1` [DOXORUBICIN] registered a half-maximal inhibitory concentration (IC50) in the assay on A549 of 0.4 µM.

Turning to `C=C1C(=O)O[C@H]2[C@@H]1[C@@H](OC(=O)CC(C)C)[C@@]1(O)O[C@H](CC[C@H]1C)[C@](C)(O)[C@@H]2OC(=O)C(C)CC` (stereo not given in full), the half-maximal inhibitory concentration (IC50) with A549 was determined as 6.7 µM; in the assay on HL-60, 5.6 µM.

For the molecule `C=C1C(=O)O[C@H]2[C@H]1[C@H](OC(=O)C(C)C)C(=O)[C@H](C)CCC[C@](C)(O)[C@@H]2OC(=O)C(C)C`, the IC50 in the assay on A549 came out at 5.2 µM; with HL-60, 5 µM.

With `C=C1C(=O)O[C@H]2[C@H]1[C@@H](O)[C@H](OC(=O)CC(C)C)[C@H](C)CCC(=O)[C@](C)(O)[C@@H]2OC(=O)C(C)C` (relative stereo), the IC50 in the assay on A549 was found to be 6.2 µM; with HL-60, 5.5 µM.

(Values after ChEMBL document CHEMBL4480450, “Cytotoxic Germacrane-Type Sesquiterpene Lactones from the Whole Plant of Carpesium lipskyi” (J Nat Prod, 2019).)
